The target in data set [1] is T1, Transient receptor potential cation channel subfamily A member 1 (Homo sapiens, UniProt O75762). Nature of the data set: Agonist activity at human TRPA1 in WI38 cells assessed as increase in calcium influx by Fluo-4-AM dye based fluorescence assay. It is filed as cell-based.
The subject of data set [2] is Transient receptor potential cation channel subfamily A member 1 (Homo sapiens), O75762 [F909A]. Briefly: Agonist activity at human TRPA1 Phe909Ala mutant expressed in HEK293 cells assessed as Ca2+ influx at 30 uM by fluorescence assay. It is filed as cell-based. In a few lines:
(§1)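 HEK293 cells stably expressing hTRPA1 point mutants (C621A, F909A or F944A), single-cell cloned under G418 selection. Cells plated on poly-D-lysine for 48 h, loaded with Fluo-4AM 2 µM for 45 min at room temperature. FlexStation read (ex 485/em 538 nm): 20 s baseline, compound added, calcimycin added at 180 s. Response expressed as % calcimycin from ΔRFU, vehicle-subtracted, and compared with wild-type hTRPA1 cells.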

Data set [3] concerns the target T1, Transient receptor potential cation channel subfamily A member 1. Nature of the data set: Agonist activity at human TRPA1 expressed in HEK293 cells assessed as increase in calcium influx by Fluo-4-AM dye based fluorescence assay. It is filed as cell-based. Put shortly: (§2)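 Stably transfected hTRPA1- or hTRPM8-HEK293 cells on poly-D-lysine plates for 48 h, loaded with Fluo-4AM (2 µM, 45 min, dark, room temperature), in isotonic HEPES buffer pH 7.4. FlexStation 240 s run: 20 s baseline, compound added, calcimycin added at 180 s. ΔRFU expressed as % calcimycin, DMSO-subtracted. Screening N = 3. Dose-response curves fitted for logEC50 (N = 3 in duplicate or triplicate).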

In data set [4] the target is T2, Transient receptor potential cation channel subfamily M member 8 (Homo sapiens, UniProt Q7Z2W7). Nature of the data set: Antagonist activity at human TRPM8 expressed in HEK293 cells assessed as increase in calcium influx at 3 uM incubated for 10 mins prior to WS5 challenge by Fluo-4-AM dye based fluorescence assay relative to WS5. It is filed as cell-based. On the set-up: scale not given: the % may be the effect or the level left. In a few lines: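 hTRPM8-HEK293 cells loaded with Fluo-4AM (2 µM, 45 min). Test compound pre-incubated 10 min before WS5 standard agonist. FlexStation fluorescence at 485/538 nm. ΔRFU given as % of WS5 response after DMSO vehicle subtraction. N = 3. IC50 from dose-response curves.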
T2 sequence (Q7Z2W7 whole entry, looked up): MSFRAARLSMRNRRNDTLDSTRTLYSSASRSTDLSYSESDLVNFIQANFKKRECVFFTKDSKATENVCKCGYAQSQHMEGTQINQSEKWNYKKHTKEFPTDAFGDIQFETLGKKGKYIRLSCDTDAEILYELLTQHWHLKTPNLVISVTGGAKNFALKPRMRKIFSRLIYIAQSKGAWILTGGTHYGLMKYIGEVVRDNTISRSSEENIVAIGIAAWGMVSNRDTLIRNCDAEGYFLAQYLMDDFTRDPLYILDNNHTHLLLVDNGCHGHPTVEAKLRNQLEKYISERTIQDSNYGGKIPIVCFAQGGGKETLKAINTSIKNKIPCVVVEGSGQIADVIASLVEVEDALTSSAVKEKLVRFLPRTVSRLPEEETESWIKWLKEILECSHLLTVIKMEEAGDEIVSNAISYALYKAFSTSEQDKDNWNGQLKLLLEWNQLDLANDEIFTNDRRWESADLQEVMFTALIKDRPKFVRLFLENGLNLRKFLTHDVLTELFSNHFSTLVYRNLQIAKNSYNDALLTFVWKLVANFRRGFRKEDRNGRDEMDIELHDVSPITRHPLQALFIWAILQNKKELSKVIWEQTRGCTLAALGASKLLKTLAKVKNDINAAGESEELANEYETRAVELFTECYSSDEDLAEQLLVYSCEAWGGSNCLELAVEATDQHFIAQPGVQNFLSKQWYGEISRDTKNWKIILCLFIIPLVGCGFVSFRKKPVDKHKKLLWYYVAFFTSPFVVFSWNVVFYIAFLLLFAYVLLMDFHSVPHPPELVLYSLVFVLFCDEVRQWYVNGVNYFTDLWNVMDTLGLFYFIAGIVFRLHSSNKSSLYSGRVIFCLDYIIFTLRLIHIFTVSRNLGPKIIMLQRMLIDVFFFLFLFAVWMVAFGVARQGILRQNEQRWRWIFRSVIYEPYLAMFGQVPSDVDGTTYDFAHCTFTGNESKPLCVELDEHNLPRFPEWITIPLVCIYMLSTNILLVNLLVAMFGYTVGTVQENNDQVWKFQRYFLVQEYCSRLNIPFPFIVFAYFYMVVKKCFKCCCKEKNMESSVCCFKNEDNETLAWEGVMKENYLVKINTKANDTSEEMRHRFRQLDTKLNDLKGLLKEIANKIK

In data set [5] the target is T1, Transient receptor potential cation channel subfamily A member 1. Nature of the data set: Antagonist activity at human TRPA1 expressed in HEK293 cells assessed as increase in calcium influx at 3 uM incubated for 10 mins prior to CA challenge by Fluo-4-AM dye based fluorescence assay […]. On the set-up: scale not given: the % may be the effect or the level left. The data set is classed as cell-based.

A short description of data set [6]: Dissociation constant, pKa of the compound at pH 7.4. The data set is classed as physicochemical.
The target in data set [7] is T2, Transient receptor potential cation channel subfamily M member 8. Briefly: Agonist activity at human TRPM8 expressed in HEK293 cells assessed as increase in calcium influx at 3 uM by Fluo-4-AM dye based fluorescence assay relative to calcimycin. The data set is classed as cell-based. Put shortly: as §2
For data set [8], the target named is T1, Transient receptor potential cation channel subfamily A member 1. Briefly: Agonist activity at human TRPA1 expressed in HEK293 cells assessed as increase in calcium influx at 3 uM by Fluo-4-AM dye based fluorescence assay relative to calcimycin. It is filed as cell-based. Put shortly: as §2
Data set [9] deals with Transient receptor potential cation channel subfamily A member 1 (Homo sapiens), O75762 [F909A]. Briefly: Agonist activity at human TRPA1 Phe909Ala mutant expressed in HEK293 cells assessed as Ca2+ influx at 10 uM by fluorescence assay. The data set is classed as cell-based. In a few lines: as §1
Transient receptor potential cation channel subfamily A member 1 (Homo sapiens), O75762 [F909A], sequence (O75762 whole entry F909A): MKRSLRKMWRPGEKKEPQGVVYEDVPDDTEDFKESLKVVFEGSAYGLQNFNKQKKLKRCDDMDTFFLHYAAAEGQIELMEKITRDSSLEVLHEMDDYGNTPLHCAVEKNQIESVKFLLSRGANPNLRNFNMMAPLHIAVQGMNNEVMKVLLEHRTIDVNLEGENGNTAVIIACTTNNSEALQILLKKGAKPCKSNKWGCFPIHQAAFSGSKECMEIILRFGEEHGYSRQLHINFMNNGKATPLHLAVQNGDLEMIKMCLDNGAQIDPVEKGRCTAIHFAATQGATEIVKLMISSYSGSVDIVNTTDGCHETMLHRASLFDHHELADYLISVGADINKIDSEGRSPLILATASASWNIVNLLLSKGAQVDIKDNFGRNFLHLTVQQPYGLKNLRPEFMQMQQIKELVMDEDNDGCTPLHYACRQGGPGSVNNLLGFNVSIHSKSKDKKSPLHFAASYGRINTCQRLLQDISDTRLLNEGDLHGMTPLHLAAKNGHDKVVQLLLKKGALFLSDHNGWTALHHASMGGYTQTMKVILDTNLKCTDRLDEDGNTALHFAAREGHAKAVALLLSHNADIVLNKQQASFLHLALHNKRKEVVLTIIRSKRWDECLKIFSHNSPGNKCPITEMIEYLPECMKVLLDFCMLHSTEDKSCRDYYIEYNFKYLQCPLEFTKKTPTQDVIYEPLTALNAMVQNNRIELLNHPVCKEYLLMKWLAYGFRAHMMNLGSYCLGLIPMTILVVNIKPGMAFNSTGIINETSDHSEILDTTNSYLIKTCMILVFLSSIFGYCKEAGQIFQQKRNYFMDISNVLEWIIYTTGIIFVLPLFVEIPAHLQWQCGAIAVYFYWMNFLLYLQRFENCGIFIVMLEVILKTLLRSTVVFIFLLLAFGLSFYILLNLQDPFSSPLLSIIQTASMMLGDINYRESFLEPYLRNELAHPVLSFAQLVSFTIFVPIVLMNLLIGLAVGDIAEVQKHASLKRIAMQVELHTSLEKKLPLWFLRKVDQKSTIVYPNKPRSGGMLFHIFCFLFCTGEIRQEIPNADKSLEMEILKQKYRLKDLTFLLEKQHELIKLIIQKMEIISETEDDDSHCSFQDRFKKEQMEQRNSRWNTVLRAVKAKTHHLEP
The test system of data set [10] is Transient receptor potential cation channel subfamily A member 1 (Homo sapiens), O75762 [F944A]. Nature of the data set: Agonist activity at human TRPA1 Phe944Ala mutant expressed in HEK293 cells assessed as Ca2+ influx at 10 uM by fluorescence assay. It is filed as cell-based. Put shortly: as §1
Transient receptor potential cation channel subfamily A member 1 (Homo sapiens), O75762 [F944A], sequence (O75762 whole entry F944A): as the sequence (O75762 whole entry F909A) above, with A909F, F944A counted along it
Data set [11] concerns Transient receptor potential cation channel subfamily A member 1 (Homo sapiens), O75762 [F909A]. Nature of the data set: Agonist activity at human TRPA1 Phe909Ala mutant expressed in HEK293 cells assessed as Ca2+ influx at 100 uM by fluorescence assay. It is filed as cell-based. Put shortly: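 HEK293 cells stably expressing hTRPA1 point mutants, made by FuGENE 6 transfection, G418 (0.5 mg ml-1) selection and single-cell cloning, grown in DMEM with 25 mM HEPES, 10% FBS and geneticin. Ca2+ influx was read by Fluo dye fluorescence at room temperature, with calcimycin added at the end. Response was ΔRFU as % of calcimycin, with the DMSO vehicle subtracted.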

Data set [12] has the same test system. Briefly: Antagonist activity at human TRPA1 Phe909Ala mutant expressed in HEK293 cells assessed as Ca2+ influx at 100 uM by fluorescence assay. The data set is classed as cell-based. Put shortly: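 hTRPA1 F909A or F944A mutant HEK293 stable clones, loaded with Fluo-4AM (2 µM, 45 min, room temperature). Compound pre-incubated 10 min before the standard agonist was added. FlexStation fluorescence (485/538 nm). ΔRFU normalized to the standard agonist response set at 100 %, after DMSO vehicle subtraction.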

Data set [13] has as its target T1, Transient receptor potential cation channel subfamily A member 1. Briefly: Antagonist activity at human TRPA1 expressed in HEK293 cells assessed as inhibition of CA-induced increase in calcium influx incubated for 10 mins prior to CA addition by Fluo-4-AM dye based fluorescence assayy. The data set is classed as cell-based.
The subject of data set [14] is Transient receptor potential cation channel subfamily A member 1 (Homo sapiens), O75762 [F944A]. Nature of the data set: Agonist activity at human TRPA1 Phe944Ala mutant expressed in HEK293 cells assessed as Ca2+ influx at 30 uM by fluorescence assay. The data set is classed as cell-based. In a few lines:
as §1

The source made the active and inactive calls. The calls are words filed in the database; no cut-off is given here.

T1 sequence (O75762 whole entry): as the sequence (O75762 whole entry F909A) above, with A909F counted along it

Consider `Cc1cccc(Nc2ccccc2C(=O)O)c1C` [MEFENAMIC ACID], for which the EC50 was found to be 61 µM in data set [1] and 16 µM in data set [3] (read-out: EC50). In [2], the result was Active.

Turning to `COC(=O)c1ccccc1NC(=O)/C(=C/c1ccccc1)c1ccccc1`, the Activity in data set [4] was found to be 48%; in data set [5] it was 51%; in [7], 23%; in data set [8], 63%. Moreover, the pKa (usually the pH at which an ionisable group is half protonated) in data set [6] is 13.9.

Take `O=C(O)c1ccccc1Nc1cccc(C(F)(F)F)c1` [FLUFENAMIC ACID]: the EC50 was 24 µM in [1], 7 to 57 µM in [3] (read-out: EC50) and 6.92 µM in data set [3] (read-out: pEC50 (converted)). In [9], the outcome was Active. In addition, the outcome in data set [10] was inactive.

Turning to `Cc1ccc(C(C)C)c(O)c1`, the result in data set [11] was Active.

In the case of `CC(C)c1ccc(NC(=O)Cn2cnc3c2c(=O)n(C)c(=O)n3C)cc1`, in data set [12], the outcome was Active. In data set [13], the IC50 (in general, the concentration needed to halve the response being measured) is 18 µM.

As for `COC(=O)c1ccccc1NC(=O)/C(C)=C/c1ccccc1`, the Activity in [4] came to 30%; in data set [5] it was 73%; in [8], 49%. In [6], this molecule registered a pKa of 13.9.

Turning to `O=C(O)Cc1ccccc1Nc1c(Cl)cccc1Cl` [DICLOFENAC], the values for the EC50 in [1], in [3] (read-out: EC50) and in data set [3] (read-out: pEC50 (converted)) were 210 µM, 56 µM and 63.1 µM, respectively. The outcome in data set [2] was Active.

Regarding `NC(=O)c1cccc(-c2cccc(OC(=O)NC3CCCCC3)c2)c1` [URB-597], in data set [3] (read-out: EC50), the EC50 came out at 0.1 µM. The result in [11] was Active.

On to `CCCCCc1ccc(/C=C/C(=O)Nc2ccccc2C(=O)O)cc1`, for which the result in [14], in data set [2] and in data set [9] was Active. The EC50 in [3] (read-out: EC50) turned out to be 28 µM. The result in data set [10] was inactive.

Regarding `COC(=O)c1ccccc1NC(=O)/C=C/c1ccccc1`, the Activity turned out to be 61% in data set [4] and 22% in [8]. Moreover, the result in data set [5] and in data set [7] was inactive. In data set [6], this molecule had a pKa of 13.9.

(Values after ChEMBL document CHEMBL4346663, “N-Cinnamoylanthranilates as human TRPA1 modulators: Structure-activity relationships and channel binding sites” (Eur J Med Chem, 2019).)
